L major viab = inhibitors of Leishmania major promastigote growth | Leishmania major promastigotes, resazurin fluorescence viability | inhibition, % at 10 µM | actives 9% (n = 200,000) | AID 1063;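 also: promastigotes grown with compound for 44 hours at 28 °C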
GSH fluor = GSH bead compound fluorescence profile. fluorescence (KMESF) at 10 µM. AID 1776. GSH beads flow cytometry, compound fluorescence 488/530 nm; stronger effect = higher value. actives 0.25% (n = 190,000); in the data active = fluorescence above about 89;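 also: glutathione beads carrying GST-tagged Bcl family fusion proteins plus one bare bead set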
PKD1 inh = inhibitors of human PKD1 kinase | PKD1 kinase fluorescence polarization assay | inhibition, % (no concentration beside the values) | actives 0.056% (n = 200,000) | AID 797
ABCG2 block = human ABCG2 inhibition, ABCB1 as counter-screen | IgMXP3 cells, JC-1 efflux, flow cytometry | inhibition, % at 6.6 µM | actives 0.1% (n = 190,000) | Q9UNQ0;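 active = inhibition above 80%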
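Assay system – ABCG2 IgMXP3 and barcoded ABCB1 CCRF-Adr cell mix · Input – 3 million cells/mL in well · Reagent – JC-1 fluorescent substrate · Compound – single test compound dose, 6.6 µM final · Timing – 10 min exposure at 25 °C with rotation, no wash · Detection – flow cytometry of retained JC-1 fluorescence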
Avidin bead fluor = compound fluoresces at 488/530 nm on avidin beads; actives 0.38% (n = 220,000); compound fluorescence 488/530 nm, flow cytometry; stronger effect = higher value; fluorescence (KMESF) at 10 µM; AID 1775; in the data active = fluorescence above about 47
ABCB1 block = inhibitors of human ABCB1 transporter, ABCG2 counter-screen; inhibition, % at 6.6 µM; P08183; CCRF-Adr cells, JC-1 efflux, flow cytometry; actives 0.067% (n = 190,000); in the data active = inhibition above about 40%;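 also: higher value means more JC-1 retained so stronger ABCB1 efflux block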
Numbers stand for hits; i = inactive; nt = no result shown. The sample as a whole holds a higher share of hits than the screen did. Rule as the data show it, unless noted: active = inhibition above about 50%; inactive = the rest.

SMILES	L major viab	GSH fluor	PKD1 inh	ABCG2 block	Avidin bead fluor	ABCB1 block
CCc1cccc(CC)c1N1C(=O)c2cc(N3CCOCC3)c([N+](=O)[O-])cc2C1=O	84	i	i	i	i	i
Cc1ccc(-c2cc3c(N=O)c4ccccc4c-3n[nH]2)cc1	i	i	i	i	i	i
Cc1onc(-c2ccccc2Cl)c1C(=O)N1CCCCC1C(=O)O (stereo not given)	i	i	i	i	i	i
CCC(C)N=C1Sc2nc3ccc(C)cc3cc2CN1CCOC (stereo not given)	i	i	i	i	i	i
O=C(COC(=O)c1ccccc1Br)NCc1ccccc1	59.9	i	i	i	i	i
CCN(CC)S(=O)(=O)c1ccc(C(=O)OCC(=O)Nc2ccc(-c3nc4ccc(C)cc4s3)cc2)cc1	58	i	i	i	i	i
O=C(Nc1cccc(Cl)c1)NC1CC2CCC(C1)N2Cc1ccco1 (stereo not given)	i	i	i	i	i	i
CC1CC(C)(C)Nc2ccc(N=O)cc21 (stereo not given)	100.5	i	i	i	i	i
O=C(COc1cccc2cccnc12)N/N=C1\SCC(=O)N1Cc1ccccc1	i	i	i	i	i	i
CN1CCN(/N=C/c2ccc(N(c3ccccc3)c3ccccc3)cc2)CC1	i	i	i	i	i	i
Cc1cccc(-c2cc3nc4c(c(N5CCOCC5)n3n2)CCCC4)c1	56.5	i	i	i	i	i
Cc1ccc(Sc2ncccc2C(=O)O)cc1C	59	i	i	i	i	i
COc1cc(CNn2nnnc2N)cc(Br)c1OCc1c(Cl)cccc1Cl	94	i	i	i	i	i
S=C(Nc1ccccc1Cl)NC1CC2CCCC(C1)N2C1CC1 (stereo not given)	i	i	i	i	i	i
FC(F)(F)COc1nc(N/N=C/c2cccnc2)nc(N2CCCCC2c2ccccn2)n1 (stereo not given)	51	i	i	i	i	i
CNC1=C(N(C(C)=O)c2ccc(Br)cc2)C(=O)c2ccccc2C1=O	99	i	i	i	i	i
COc1ccc(C(=O)Nc2ccc(S(=O)(=O)N3CCCCC3C)cc2)c(OC)c1OC (stereo not given)	61	i	i	i	i	i
COc1ccccc1C(c1nnnn1Cc1ccccc1)N1CCN(c2nc3ccccc3s2)CC1 (stereo not given)	91.1	i	i	i	i	i
CCc1cc2cc(C)ccc2nc1SCC(=O)N1CCN(C(=O)c2ccco2)CC1	i	254	i	i	i	i
C/C(=N\N(Cc1ccccc1)c1ccccc1)c1cccnc1	i	i	i	i	i	i
COc1ccc(NC(=O)Nc2ccc(F)cc2F)cc1	i	i	i	i	i	i
CC(=O)c1ccc(Nc2ccc(-c3ccccc3F)nn2)cc1	i	i	i	i	i	i
CC1(c2ccccc2)CC(C)(C)N2C(=O)Cc3cccc1c32 (stereo not given)	i	i	i	i	i	i
CCN(CC)S(=O)(=O)c1cc(OC)c(Cl)cc1OC	i	i	i	i	i	i
O=c1c2ccccc2nc(SCc2ccccc2)n1Cc1ccco1	i	i	i	i	i	i
SMILES	L major viab	GSH fluor	PKD1 inh	ABCG2 block	Avidin bead fluor	ABCB1 block
CCN(CC)S(=O)(=O)c1ccc(NC(=O)c2ccc(Sc3nncn3C)c([N+](=O)[O-])c2)cc1	i	i	i	i	i	i
CC1CC(C)CN(CCOc2cccc(Cl)c2Cl)C1 (stereo not given)	91	i	i	i	i	i
COc1ccc(/C=C/C(=O)c2c(O)cc(C)oc2=O)c(OC)c1	i	i	i	i	i	i
O=C(Cn1cnc2cc([N+](=O)[O-])ccc2c1=O)Nc1ccccc1Cl	nt	nt	nt	nt	i	nt
CCOC(=O)Nc1ccc2c(c1)ncn2C1CCCCC1	84	i	i	i	i	i
COc1cc(CCC(=O)Nc2ccc(Cl)c(C(F)(F)F)c2)cc(OC)c1OC	i	i	i	i	i	i
CCCCOC(=O)C1=C(C)Nc2ncnn2C1c1ccc(OC)c(OC)c1OC (stereo not given)	i	i	i	i	i	i
COC(=O)N/N=C/c1ccc([N+](=O)[O-])s1	68.8	i	i	i	i	i

Source: PubChem BioAssay (several laboratories)
